Assay results taken from ChEMBL document CHEMBL1914395, “Design, synthesis, and biological evaluation of callophycin A and analogues as potential chemopreventive and anticancer agents” (Bioorg Med Chem, 2011).

target: T1, Nitric oxide synthase, inducible (Mus musculus) (UniProt P29477); assay: Inhibition of iNOS-mediated nitric oxide production in LPS-stimulated mouse RAW 264.7 cells assessed as cell survival at 50 uM pretreated 15 mins before LPS challenge measured after 20 hrs relative to control; type: cell-based; settings: not given
T1 sequence (whole entry): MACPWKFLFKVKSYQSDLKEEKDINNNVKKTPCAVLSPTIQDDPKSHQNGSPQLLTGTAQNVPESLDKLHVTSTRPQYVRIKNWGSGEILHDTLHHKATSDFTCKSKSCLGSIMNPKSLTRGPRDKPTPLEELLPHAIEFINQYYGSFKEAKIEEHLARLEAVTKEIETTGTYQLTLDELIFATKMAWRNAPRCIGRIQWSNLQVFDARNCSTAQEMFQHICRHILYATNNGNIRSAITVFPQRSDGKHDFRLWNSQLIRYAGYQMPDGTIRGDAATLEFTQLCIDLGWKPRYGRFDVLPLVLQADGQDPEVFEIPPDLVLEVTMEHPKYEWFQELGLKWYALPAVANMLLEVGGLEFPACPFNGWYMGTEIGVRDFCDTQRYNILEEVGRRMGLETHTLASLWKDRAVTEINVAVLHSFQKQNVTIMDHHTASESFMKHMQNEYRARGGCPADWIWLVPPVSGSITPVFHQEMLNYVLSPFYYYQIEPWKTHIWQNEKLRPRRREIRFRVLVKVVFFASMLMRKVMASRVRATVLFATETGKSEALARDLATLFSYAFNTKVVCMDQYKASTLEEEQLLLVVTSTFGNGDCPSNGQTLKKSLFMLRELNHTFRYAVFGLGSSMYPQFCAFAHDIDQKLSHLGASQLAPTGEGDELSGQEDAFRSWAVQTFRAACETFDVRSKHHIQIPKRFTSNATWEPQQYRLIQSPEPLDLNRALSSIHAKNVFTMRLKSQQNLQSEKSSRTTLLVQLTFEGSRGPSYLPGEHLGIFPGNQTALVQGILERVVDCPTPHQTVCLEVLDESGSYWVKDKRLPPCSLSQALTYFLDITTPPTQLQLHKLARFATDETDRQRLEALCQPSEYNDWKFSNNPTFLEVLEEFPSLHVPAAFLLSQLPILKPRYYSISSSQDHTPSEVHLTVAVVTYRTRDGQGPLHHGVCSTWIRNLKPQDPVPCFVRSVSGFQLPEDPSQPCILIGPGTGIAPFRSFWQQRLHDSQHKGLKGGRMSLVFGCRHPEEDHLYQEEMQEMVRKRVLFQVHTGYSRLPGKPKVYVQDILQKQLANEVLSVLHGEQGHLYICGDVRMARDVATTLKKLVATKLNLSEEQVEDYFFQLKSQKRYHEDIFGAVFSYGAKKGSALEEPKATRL
Method in brief: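 RAW 264.7 cells were incubated at 37°C, 5% CO2 for 24 h. They were then exposed to compound for 15 min before LPS (1 μg/mL) was added for 20 h. Cytotoxicity was measured by SRB staining under the same conditions. Survival is expressed as % relative to vehicle-treated controls at 50 μM.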

First: COC(=O)[C@H]1Cc2c([nH]c3ccccc23)CN1S(=O)(=O)c1ccc(C)cc1
Second: Cc1ccc(S(=O)(=O)N2Cc3[nH]c4ccccc4c3C[C@@H]2C(=O)O)cc1
The Survival of the first is lower: 91.4% for the first, 102% for the second.

Going from `CS(=O)(=O)N1Cc2[nH]c3ccccc3c2C[C@H]1C(=O)O` to `Cc1ccc(S(=O)(=O)N2Cc3[nH]c4ccccc4c3C[C@H]2C(=O)O)cc1`, the Survival falls from 94.2% to 85.5%.

Work on `O=C(O)[C@H]1Cc2c([nH]c3ccccc23)CN1` yielded a Survival of 95.9%.

target: NAD(P)H dehydrogenase [quinone] 1 (Mus musculus) (UniProt Q64669); assay: Induction of quinone reductase 1 activity in mouse Hepa-1c1c7 cells assessed as cell survival at 50 uM by MTT assay relative to control; type: cell-based; settings: not given
Sequence (Q64669 whole entry): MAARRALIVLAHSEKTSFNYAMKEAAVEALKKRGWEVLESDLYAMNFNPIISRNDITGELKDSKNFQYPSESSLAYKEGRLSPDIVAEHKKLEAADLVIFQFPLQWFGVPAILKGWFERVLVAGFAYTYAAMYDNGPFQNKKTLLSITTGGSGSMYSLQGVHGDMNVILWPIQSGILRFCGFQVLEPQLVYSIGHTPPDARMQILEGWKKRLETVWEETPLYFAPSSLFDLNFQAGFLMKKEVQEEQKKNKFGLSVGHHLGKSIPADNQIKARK

Going from `COC(=O)[C@H]1Cc2c([nH]c3ccccc23)CN1S(=O)(=O)c1ccc(C)cc1` to `Cc1ccc(S(=O)(=O)N2Cc3[nH]c4ccccc4c3C[C@@H]2C(=O)O)cc1`, the Survival rises from 85.8% to 93.8%.

Compared with `CS(=O)(=O)N1Cc2[nH]c3ccccc3c2C[C@H]1C(=O)O`, `Cc1ccc(S(=O)(=O)N2Cc3[nH]c4ccccc4c3C[C@H]2C(=O)O)cc1` is lower in Survival: 96.7% for the first, 88.8% for the second.

Molecule `O=C(O)[C@H]1Cc2c([nH]c3ccccc23)CN1` has a Survival of 90.7%.

target: NAD(P)H dehydrogenase [quinone] 1 (Mus musculus) (UniProt Q64669); assay: Induction of quinone reductase 1 activity in mouse Hepa-1c1c7 cells at 50 uM by MTT assay relative to untreated control; type: cell-based; settings: not given
Method in brief: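 Hepa 1c1c7 murine hepatoma cells treated with compound at 50 μM. QR1 measured by NADPH-dependent, menadiol-mediated reduction of MTT to formazan. Protein measured by crystal violet staining of identical plates. Specific activity is nmol formazan per mg protein per min. Induction ratio is treated versus DMSO-treated control.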

Compared with `COC(=O)[C@H]1Cc2c([nH]c3ccccc23)CN1S(=O)(=O)c1ccc(C)cc1`, `Cc1ccc(S(=O)(=O)N2Cc3[nH]c4ccccc4c3C[C@@H]2C(=O)O)cc1` is lower in Ratio: 1.3 for the first, 1.2 for the second.

Going from `CS(=O)(=O)N1Cc2[nH]c3ccccc3c2C[C@H]1C(=O)O` to `Cc1ccc(S(=O)(=O)N2Cc3[nH]c4ccccc4c3C[C@H]2C(=O)O)cc1`, the Ratio rises from 1.1 to 1.4.

`O=C(O)[C@H]1Cc2c([nH]c3ccccc23)CN1` showed a Ratio of 0.8.

target: T2, Aromatase (Homo sapiens, UniProt P11511); assay: Inhibition of aromatase at 50 uM after 10 mins preincubation by plate reader relative to control; settings: not given
T2 sequence (P11511 whole entry): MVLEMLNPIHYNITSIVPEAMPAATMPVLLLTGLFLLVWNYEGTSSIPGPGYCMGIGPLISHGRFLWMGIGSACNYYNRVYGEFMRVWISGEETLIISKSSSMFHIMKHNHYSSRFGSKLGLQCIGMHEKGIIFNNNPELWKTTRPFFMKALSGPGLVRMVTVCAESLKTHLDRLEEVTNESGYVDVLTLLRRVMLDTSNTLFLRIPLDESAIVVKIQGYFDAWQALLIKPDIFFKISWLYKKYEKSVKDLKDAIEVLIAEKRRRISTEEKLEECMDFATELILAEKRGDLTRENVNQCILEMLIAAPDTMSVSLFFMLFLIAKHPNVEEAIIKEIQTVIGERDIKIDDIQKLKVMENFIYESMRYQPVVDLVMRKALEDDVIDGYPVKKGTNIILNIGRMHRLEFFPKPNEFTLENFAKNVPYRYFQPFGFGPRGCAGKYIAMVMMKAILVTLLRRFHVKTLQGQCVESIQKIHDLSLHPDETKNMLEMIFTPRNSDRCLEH
Method in brief: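 CYP19 enzyme. Compound pre-incubated 10 min with an NADPH-regenerating system (NADP+, glucose 6-phosphate, G6PDH, MgCl2, albumin) in 50 mM potassium phosphate pH 7.4. Enzyme and 0.4 μM dibenzylfluorescein substrate then added, 30 min at 37 °C. Quenched with 2 N NaOH and incubated a further 2 h at 37 °C. Fluorescence read at ex 485/em 530 nm. Compound tested at 50 μM.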

First: COC(=O)[C@H]1Cc2c([nH]c3ccccc23)CN1S(=O)(=O)c1ccc(C)cc1
Second: Cc1ccc(S(=O)(=O)N2Cc3[nH]c4ccccc4c3C[C@@H]2C(=O)O)cc1
The inhibition at 50 µM of the first is higher: 28.2% for the first, 23% for the second.

Compared with `CS(=O)(=O)N1Cc2[nH]c3ccccc3c2C[C@H]1C(=O)O`, `Cc1ccc(S(=O)(=O)N2Cc3[nH]c4ccccc4c3C[C@H]2C(=O)O)cc1` is lower in inhibition at 50 µM: 26.5% for the first, 16.9% for the second.

Molecule `O=C(O)[C@H]1Cc2c([nH]c3ccccc23)CN1` has an inhibition at 50 µM of 34.9%.

tested on: MCF7; assay: Antiproliferative activity against human MCF7 cells assessed as survival at 50 uM after 72 hrs by SRB assay relative to control; type: functional; settings: MCF7, 72 h, read-out: Survival
Method in brief: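 MCF7 cells (1 × 10^4 per well) were plated onto compound and kept at 37°C, 5% CO2 for 72 h. Cells were fixed in 10% TCA for 30 min and stained with 0.4% SRB in 1% acetic acid for 30 min. Bound dye was dissolved in 10 mM Tris (pH 10.0) and read at 515 nm. Survival is given as % of DMSO-treated controls, screened at 50 μM.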

Going from `Cc1ccc(S(=O)(=O)N2Cc3[nH]c4ccccc4c3C[C@@H]2C(=O)O)cc1` to `Cc1ccc(S(=O)(=O)N2Cc3[nH]c4ccccc4c3C[C@H]2C(=O)O)cc1`, the viability at 50 µM falls from 99.8% to 96.5%.

tested on: HEK293; assay: Inhibition of TNF-alpha-induced NFkappaB activation in human HEK293 cells assessed as cell survival at 50 uM after 6 hrs by luciferase assay relative to control; type: cell-based; settings: not given

Going from `COC(=O)[C@H]1Cc2c([nH]c3ccccc23)CN1S(=O)(=O)c1ccc(C)cc1` to `Cc1ccc(S(=O)(=O)N2Cc3[nH]c4ccccc4c3C[C@@H]2C(=O)O)cc1`, the Survival rises from 114% to 195%.

First: CS(=O)(=O)N1Cc2[nH]c3ccccc3c2C[C@H]1C(=O)O
Second: Cc1ccc(S(=O)(=O)N2Cc3[nH]c4ccccc4c3C[C@H]2C(=O)O)cc1
The Survival of the first is lower: 256% for the first, 272% for the second.

In the case of `O=C(O)[C@H]1Cc2c([nH]c3ccccc23)CN1`, the Survival is reported as 95.4%.

tested on: HEK293; assay: Inhibition of TNF-alpha-induced NFkappaB activation in human HEK293 cells at 50 uM after 6 hrs by luciferase assay relative to control; type: cell-based; settings: not given
Method in brief: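 Cells incubated 6 h with TNFα plus test compound, then luciferase activity measured. Results expressed as percent of TNFα-treated control. Screening concentration 50 μM.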

Going from `COC(=O)[C@H]1Cc2c([nH]c3ccccc23)CN1S(=O)(=O)c1ccc(C)cc1` to `Cc1ccc(S(=O)(=O)N2Cc3[nH]c4ccccc4c3C[C@@H]2C(=O)O)cc1`, the inhibition rises from 25.2% to 26%.

Compared with `CS(=O)(=O)N1Cc2[nH]c3ccccc3c2C[C@H]1C(=O)O`, `Cc1ccc(S(=O)(=O)N2Cc3[nH]c4ccccc4c3C[C@H]2C(=O)O)cc1` is lower in inhibition: 51.1% for the first, 42.5% for the second.

target: T1, Nitric oxide synthase, inducible (Mus musculus); assay: Inhibition of iNOS-mediated nitric oxide production in LPS-stimulated mouse RAW 264.7 cells at 50 uM pretreated 15 mins before LPS challenge measured after 20 hrs relative to control; type: cell-based; settings: not given
Method in brief: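 RAW 264.7 cells cultured 24 h at 37°C, then given serially diluted compounds for 15 min before LPS (1 μg/mL) for 20 h. Nitrite in the medium measured with Griess reagent at 540 nm against a sodium nitrite standard curve. Cytotoxicity checked by SRB under the same conditions.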

Compared with `COC(=O)[C@H]1Cc2c([nH]c3ccccc23)CN1S(=O)(=O)c1ccc(C)cc1`, `Cc1ccc(S(=O)(=O)N2Cc3[nH]c4ccccc4c3C[C@@H]2C(=O)O)cc1` is lower in inhibition: 7.4% for the first, 2.9% for the second.

Going from `CS(=O)(=O)N1Cc2[nH]c3ccccc3c2C[C@H]1C(=O)O` to `Cc1ccc(S(=O)(=O)N2Cc3[nH]c4ccccc4c3C[C@H]2C(=O)O)cc1`, the inhibition rises from 6.4% to 7%.

For `O=C(O)[C@H]1Cc2c([nH]c3ccccc23)CN1`, the inhibition was 3.5%.
